Test [1] can be described thus: Cytotoxicity against Myosarcoma cells. The format is functional, cell-based. The essentials:
(§1)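 Cytotoxicity followed previously published protocols. KB cells (HeLa-derived, ATCC CCL 17) used podophyllotoxin as the positive control. Jurkat T helper cells (ATCC TIB 152) used helenalin. Myosarcoma cells used aculeatin A.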

Test [2] concerns Jurkat. As to the kind of experiment: Cytotoxicity against human Jurkat T cells. The format is functional, cell-based. The essentials: as §1
Test [3] concerns Staphylococcus epidermidis. Description: Antimicrobial activity against Staphylococcus epidermidis ATCC 12228 by doubling dilution method. The test is classed as functional. The essentials: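 Twofold serial (doubling) dilution susceptibility test following a previously published protocol, with chloramphenicol as the positive control.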
In test [4] the test system is KB. Description: Cytotoxicity against human KB cells. The format is functional, cell-based. The essentials:
as §1

≈ marks a conversion by molar mass, not a printed value. Where only a bound is given, the exact number is not on record here.

The IC50 is the midpoint of a concentration-inhibition curve. Read a high IC50 as weaker potency. By MIC is commonly meant the least concentration at which growth counts as inhibited. For `C=C(C)[C@@H]1C[C@@H](CC2(CC=C(C)C)C(=O)C3=C(O)[C@@H](C)[C@@H](C)OC3=C(C(CC(=O)O)c3ccccc3)C2=O)C1(C)C` (relative stereo) [BRASILIENSOPHYLLIC ACID A], the IC50 in test [1], in test [2] and in test [4] was above 20 mg/L throughout. This compound also displayed a minimum inhibitory concentration (MIC) in test [3] of 16 mg/L (≈ 28.5 µM).

For `C=C(C)[C@@H]1C[C@@H](CC2(CC=C(C)C)C(=O)C(C(CC(=O)O)c3ccccc3)=C3O[C@H](C)[C@@H](C)C(=O)C3=C2O)C1(C)C` (relative stereo) [BRASILIENSOPHYLLIC ACID B], the half-inhibitory concentration (IC50) in test [1], in test [2] and in test [4] was above 20 mg/L each time. Also, the lowest concentration to inhibit growth in test [3] (MIC) was 16 mg/L (≈ 28.5 µM).

For `C=C(C)[C@@H]1C[C@@H](CC2(CC=C(C)C)C(=O)C3=C(O)[C@@H](C)[C@H](C)OC3=C(C(CC(=O)O)c3ccccc3)C2=O)C1(C)C` (relative stereo) [ISOBRASILIENSOPHYLLIC ACID A], the concentration for half-maximal inhibition (IC50) in test [1], in test [2] and in test [4] was above 20 mg/L in each case. Moreover, the minimum inhibitory concentration (MIC) in test [3] worked out at 16 mg/L (≈ 28.5 µM).

Consider `C=C(C)[C@@H]1C[C@@H](CC2(CC=C(C)C)C(=O)C(C(CC(=O)O)c3ccccc3)=C3O[C@@H](C)[C@@H](C)C(=O)C3=C2O)C1(C)C` (relative stereo) [ISOBRASILIENSOPHYLLIC ACID B], for which the half-inhibitory concentration (IC50) in test [1], in test [2] and in test [4] was above 20 mg/L in each case. Moreover, the lowest concentration to inhibit growth in test [3] (MIC) was 16 mg/L (≈ 28.5 µM).

`CCCCCCCCCCCCC[C@@H]1C[C@@H](O)C[C@]2(CCC3(C=CC(=O)C=C3)O2)O1` [ACULEATIN A] showed an IC50 in test [1] of 0.3 mg/L (≈ 0.717 µM).

As to `O=C(N[C@H](CO)[C@H](O)c1ccc([N+](=O)[O-])cc1)C(Cl)Cl` [CHLORAMPHENICOL], the minimum inhibitory concentration (MIC) in test [3] came out at 4 mg/L (≈ 12.4 µM).

`C=C1C(=O)O[C@@H]2C[C@@H](C)[C@@H]3C=CC(=O)[C@@]3(C)[C@@H](O)[C@H]12` [HELENALIN] yielded an IC50 in test [2] of 0.03 mg/L (≈ 0.114 µM).

As for `COc1cc([C@@H]2c3cc4c(cc3[C@H](O)[C@H]3COC(=O)[C@H]23)OCO4)cc(OC)c1OC` [PODOFILOX], the IC50 in test [4] was 0.005 mg/L (≈ 0.0121 µM).

The values are drawn from ChEMBL document CHEMBL1151163, “New chromanone acids with antibacterial activity from Calophyllum brasiliense” (J Nat Prod, 2004).
